NLRP3 yeast inh – NALP3 inflammasome inhibitors in reconstituted yeast, primary screen, luminescence, uHTS | actives 0.39% (n = 330,000) | Yeast reconstituted NLRP3/ASC/caspase-1, beta-gal luminescence, 24 h | inhibition, % at 10 µM;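 active means inhibition of 50% or more; inactive means inhibition below 50%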;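 further: plate controls were induced DMSO wells for no effect and uninduced yeast grown without galactose for full effect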
T cruzi inh – inhibitors of intracellular T. cruzi growth, primary screen, luminescence, NIH3T3 host cells; actives 1.4% (n = 300,000); T. cruzi beta-gal in NIH3T3, 90 h; AID 1885, 2009; inhibition, % (concentration not given with the values);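 active means mean inhibition across valid replicates above about 55%, limit read from the data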;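 further: signal also drops with host cell toxicity which is not excluded here; 0% = plate median of DMSO wells and 100% = zero luminescence signal; higher percent means less beta-gal luminescence so fewer parasites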
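Material: NIH/3T3 host cells with β-galactosidase reporter T. cruzi; Input: 5,000 host fibroblasts per well; Medium: DMEM, 2% fetal bovine serum; Compound: 50 nL DMSO compound solution per well; Schedule: 3 h host attachment, then at least 90 h co-culture; Detection: luminescent β-galactosidase signal after 60 min lysis.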
L major viab – Leishmania major promastigote growth inhibition, primary screen | Leishmania major promastigotes, resazurin fluorescence viability | inhibition, % at 10 µM | actives 9% (n = 200,000) | AID 1063, 2008; in the data active means inhibition above about 50%;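 further: promastigotes grown with compound for 44 hours at 28 °C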
PolyA inhibitor – polyadenylation inhibitors in yeast reporter cells, primary screen, luminescence, S. cerevisiae; S. cerevisiae SKY197-pL101 polyadenylation reporter, beta-gal luminescence; efflux-impaired pdr1/pdr3 knockout yeast; score 100 = 6 SD above DMSO; activity score, % at 12 µM; actives 0.02% (n = 300,000); AID 1875, 2009;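 active means lowest replicate activity score at least 50, where 100 means six control SD above control mean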;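 further: yeast exposed to compound for 9 h at 30 °C; higher score means more reporter readthrough which indicates perturbed polyadenylation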
Calb FLC – C. albicans growth inhibition with fluconazole, primary screen, CaCi-2 strain, Alamar Blue fluorescence; C. albicans CaCi-2 + fluconazole, 48 h; growth inhibition, % (concentration not given with the values); actives 0.57% (n = 300,000); AID 1979, 2009;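 active means growth inhibition above about 58% in most replicates, limit read from the data, passing the limit was not always enough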;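 further: all wells also contain fluconazole at 8 µg/ml as a sub-toxic cotreatment; 0% = median of DMSO wells and 100% = median of geldanamycin control wells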
NALP1 inh – NALP1 inflammasome inhibitors in reconstituted yeast, colorimetric, S. cerevisiae, triplicate retest; S. cerevisiae NALP1/ASC/caspase-1 growth, X-gal OD620, 72 h; inhibition, % at 10 µM; actives 0.61% (n = 280,000); in the data active means inhibition mostly above about 24%, no sharp cut-off; inactive means mostly below about 32%
* = called active by the depositor; · = no result given. Shown is part of a subset that was picked to be rich in hits.

SMILES | NLRP3 yeast inh | T cruzi inh | L major viab | PolyA inhibitor | Calb FLC | NALP1 inh
O=C1/C(=N/n2cnnc2)c2ccccc2N1Cc1ccccc1 | -4.3 | 0.6 | 85.1* | -7.5 | -13.2 | -3.8
CC(C)(O)C#Cc1ccc(C(=O)NCc2ccccc2)s1 | 8.5 | -4.6 | -3.2 | -6.9 | -9.8 | ·
Cc1ccc(OCC(=O)N/N=C/c2ccc([N+](=O)[O-])o2)cc1 | 14.6 | 66.3* | 100.0* | -11.2 | 39.5 | 39.0
Cc1cccc(OCCC(=O)Nc2ccc(F)c(Cl)c2)c1 | 26.1 | 0.3 | 65.3* | 8.4 | -21.1 | 26.8
Cc1cc(C)n2ncc(C(=O)NCCc3ccccc3)c2n1 | 8.7 | -3.1 | 1.8 | -19.2 | -1.3 | 16.6
CCC(C)(C)NC(=O)CN(C(=O)c1csnn1)c1ccccc1-c1ccccc1 | 12.7 | 3.0 | 2.6 | 20.5 | 11.9 | 4.8
OCCNCc1cc(Br)ccc1OCc1ccc(F)cc1 | 11.0 | 14.7 | 49.6 | -0.2 | -6.9 | 15.8
COc1cc(C(CCN2CCCC2)c2c(OC)cc(OC)c3c(-c4ccccc4)cc(=O)oc23)cc(OC)c1OC (configuration not stated) | 3.0 | 57.6* | · | 1.1 | -14.6 | 6.5
CC(C)c1ccc(OCC(O)CN2CCN(c3ccccc3)CC2)cc1 (configuration not stated) | 30.1 | 16.4 | 86.5* | -67.1 | -20.1 | 23.6
C=CCn1c(SCC#N)nc2c(c1=O)C(C)(C)Cc1ccccc1-2 | -0.7 | 12.8 | 96.4* | 0.9 | 4.4 | -10.5
CC1=CC(C)(C)Nc2ccc(OS(=O)(=O)c3ccc(C)cc3)cc21 | 6.9 | 52.8 | 93.7* | 27.7 | 40.4 | -5.6
Cc1cccc(C)c1OCc1nnc(NC(=O)CSc2ccc(Cl)cc2)s1 | -19.8 | -0.2 | 58.9* | -2.3 | 5.5 | 4.0
C=CCN(Cc1nc(-c2ccccc2)no1)C(=O)c1ccc2c(c1)OCO2 | 28.8 | -0.5 | · | -10.1 | -7.4 | 1.4
O=C(/C=C/c1cc[n+](CC(=O)c2ccc3cccc4c3c2CC4)cc1)c1ccc2cccc3c2c1CC3 | 29.3 | 62.8* | · | -3.6 | 6.3 | ·
CCC(=O)Nc1cccc(-n2nnnc2SCC(=O)NCc2ccco2)c1 | 17.6 | -11.5 | 18.3 | 8.6 | 0.5 | 13.0
CC(C)CCn1c(=O)c2ccccc2n2c(CN3CCOCC3)nnc12 | 2.4 | 17.8 | 1.3 | -13.7 | 1.5 | -0.7
COc1ccc(Nc2ccccc2N)cc1 | 39.1 | 8.1 | 92.1* | -2.0 | -0.5 | -6.3
COC(=O)c1sccc1NC(=O)Nc1cccc(C)c1C | 15.0 | · | · | · | 29.6 | -1.2
COc1ccc([N+](=O)[O-])cc1COc1cc(C)cc2oc(=O)cc(-c3ccccc3)c12 | 10.8 | 33.2 | 98.7* | 6.2 | 6.5 | 18.7
Cc1ccccc1/C=C1\C(=O)Nc2ccc(F)cc21 | 32.6 | -6.2 | · | -3.9 | -1.5 | 33.6
O=[N+]([O-])c1cccc(-c2n[nH]c(=S)n2-c2ccccc2)c1 | 13.7 | -13.4 | · | 6.7 | 4.2 | ·
COc1cc(/C=C/C(=O)Nc2ccc(C)cc2)cc(OC)c1OC | 29.1 | -4.1 | 5.3 | -2.1 | -4.7 | 48.8
Cc1nc(SCC(=O)Nc2ccc(CN3CCCC3)cc2)c2c(C)c(C)sc2n1 | 25.4 | · | · | · | · | ·
O=C(N/N=C/c1ccc2c(c1)OCO2)c1ccc2ccccc2n1 | 24.0 | 46.6 | 77.9* | 8.3 | -9.8 | 1.7
O=C(NCc1ccco1)C(c1ccccc1)N(CC1CCCO1)C(=O)Cn1nnc2ccccc21 (configuration not stated) | 4.6 | -1.6 | -3.9 | 17.3 | 30.5 | ·
SMILES | NLRP3 yeast inh | T cruzi inh | L major viab | PolyA inhibitor | Calb FLC | NALP1 inh
COc1ccc2cc(CN(CCc3ccccc3)Cc3nnnn3CC3CCCO3)c(=O)[nH]c2c1 (configuration not stated) | 7.9 | 52.5 | 99.6* | 8.7 | 3.3 | 6.0
COc1cccc(-c2csc(N3CCN(C(=S)Nc4ccc(Cl)cc4)CC3)n2)c1 | 14.4 | 12.1 | 78.6* | -6.0 | 0.9 | 10.0
CC1CC(C)CN(c2ccc(C(=O)NCc3ccc4c(c3)OCO4)cc2[N+](=O)[O-])C1 (configuration not stated) | 16.2 | 64.8* | 5.6 | 6.6 | -8.2 | 11.6
C/C(=N\Nc1ncc(Cl)cc1Cl)c1ccccn1 | · | 68.5* | 100.5* | -37.5 | 98.4* | 44.6*
Cc1ccc(C2SCCN2C(=O)c2ccc([N+](=O)[O-])cc2)cc1 (configuration not stated) | 11.5 | 1.3 | 50.0* | 0.7 | 13.5 | 34.9
COc1ccc(Cn2c(-c3ccco3)nc3c(c(=O)c4ccccc4n3C)c2=O)cc1 | 3.7 | 11.6 | · | -1.8 | 14.8 | ·
CNC(=O)COC(=O)c1ccc([N+](=O)[O-])cc1Cl | 7.7 | -16.1 | -3.5 | 2.2 | -13.3 | 33.8
CNn1cnc2ccsc2c1=O | 3.8 | -5.1 | · | 1.6 | -0.3 | -2.4
CCCN(CCC)c1nc(N(CCC)CCC)[nH]c(=O)n1 | 7.4 | 44.8 | 57.3* | -8.4 | -0.2 | -2.7
CCOCCn1c(COc2ccc(C)cc2)nc2ccccc21 | 31.7 | 15.3 | 23.9 | -9.2 | 0.4 | 39.4
Cc1ccc(Oc2nc(CN3CCOCC3)nc3sc4c(c23)CCC(C)C4)cc1 (configuration not stated) | 24.1 | 8.7 | 75.7* | -8.0 | 25.6 | 37.1
COc1ccc(Nc2ccccc2NC(=O)c2ccccc2Br)cc1 | 34.4 | 11.3 | · | -8.0 | 0.3 | -0.8
Fc1ccc(N2CCN(c3ncnc4c3nnn4Cc3ccccc3Cl)CC2)cc1 | 5.0 | 62.9* | 0.2 | -6.5 | 9.5 | ·
O=c1c2c([N+](=O)[O-])cc([N+](=O)[O-])cc2sn1-c1ccc(Br)cc1 | 13.7 | · | -10.5 | · | · | 25.8
CCOc1ccc(-n2c(C)nc3cc(C(=O)NCCCN4CCOCC4)ccc32)cc1 | 19.8 | 12.7 | -5.1 | -3.3 | -1.4 | 26.2*
COc1ccc(COc2cc(-c3cccc(OC)c3)nc3ccc(N)cc23)cc1 | -2.3 | 20.3 | 76.2* | 13.9 | -1.9 | 5.7
COc1ccc(NC(=S)NC(NC(=O)/C=C/c2ccccc2)C(Cl)(Cl)Cl)cc1 (configuration not stated) | 4.0 | 23.3 | -0.7 | -29.2 | -6.3 | -0.9
COc1cccc(OCCCCCCN2CCOCC2)c1 | 1.7 | 7.3 | 99.8* | 11.1 | -6.8 | 8.6

Source: PubChem
